Measured values: article PMC4004768 (The Journal of antibiotics, 2013)

How the values were obtained:
B. subtilis ATCC 6633 [1] = assay: membrane potential by flow cytometry with DiOC2; format: cell-based, Bacillus subtilis; conditions: 0, 0.2, 2, 20 μM, triplicate flow cytometry
Procedure, shortened: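 Flow cytometry on bacteria exposed to the test compound at 0, 0.2, 2 and 20 μM, with DiOC2 as the membrane-potential dye. The read-out is mean fluorescence intensity averaged over triplicate measurements. An alternative read-out is the ratio of fluorescence at 610 and 530 nm.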

B. subtilis ATCC 6633 [2] = assay: propidium iodide uptake; format: cell-based, Bacillus subtilis; conditions: B. subtilis ATCC 6633, lower efficiency than nisin
B. subtilis ATCC6633 = assay: antimicrobial activity assay in liquid medium; format: cell-based, Bacillus subtilis
[3] = cited from earlier work
[4] = specific activity against B. subtilis ATCC6633, liquid medium

Geobacillin I
change in mean fluorescence intensity (MFI), DiOC2 (B. subtilis ATCC 6633 [1]): significant decrease | efficiency in PI uptake relative to nisin (B. subtilis ATCC 6633 [2]): two-fold lower | MIC relative to nisin (B. subtilis ATCC6633; B. subtilis ATCC 6633, higher MIC compared to nisin): four-fold higher | IC50 (B. subtilis ATCC6633; [4]): 560 ± 10 nM | MIC (B. subtilis ATCC6633; [4]): 1.0 µM | stability at physiological pH compared to nisin [3]: higher stability
